Results on two substances are retold here after article PMC3268818 (Journal of Molecular Biology, 2011).

Where only a bound is given, the exact number is not on record here.

Data set [1] relates to BclXL_FL. Kind of data set: DSC thermal stability of BclXL_FL. In kind it is physicochemical, human. The note with it: BclXL_FL alone, 50mM Sodium phosphate, pH 8.0, 10–50μM protein, 40–120°C, 1°C/min, 3atm, repeated at least three times. For orientation: In DSC, transitions show as peaks or steps in heat flow.
Data set [2] can be described thus: SEC-coupled analytical light scattering. The format is physicochemical, human. Conditions: for oligomeric state in solution / Mw/Mn / Rg/Rh / dimer fraction / approximate mass of higher-order oligomer: ALS; for oligomeric state in solution / Rh / Mn / Mw/Mn / Mw / Rg / Rg/Rh / dimer fraction: pH 8, 10°C; for Rh: hydrodynamic radius, ALS (DLS); for Rh / Mn / Mw / Rg: at least three independent measurements; for Rh / Mn / Mw/Mn / Mw / Rg / Rg/Rh: ± one standard deviation; for Mn: number-average molar mass; for Mn / Mw / Rg: ALS (SLS); for Mw/Mn: polydispersity; for Mw: weighted-average molar mass; for Rg: radius of gyration; for Rg/Rh: shape ratio. The method in brief:
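His-tagged human BclXL (residues 1–233 or 1–200) was expressed in E. coli and purified by Ni-NTA then SEC. It was run at 10–50μM starting concentration in 50mM sodium phosphate, 100mM NaCl, 1mM EDTA, 5mM β-mercaptoethanol, pH 8.0, on Superdex 200 at 1ml/min and 10°C. Mw, Mn and Rg came from triple-angle SLS (Zimm fit); Rh came from DLS at 90° (Stokes-Einstein). n≥3, ±SD.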

The test system of data set [3] is BclXL_FL. Kind of data set: TEM of negatively-stained BclXL_FL. The arrangement: species or system human. Conditions: 25μM BclXL_FL alone; 50mM Sodium phosphate, pH 8.0, negative staining. In short, it runs like this: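 Full-length His-tagged human BclXL (residues 1–233) was expressed in E. coli and purified by Ni-NTA and SEC. It was imaged at 25μM, alone or with a 10-molar excess of a 20-mer BH3 peptide, in 50mM sodium phosphate pH 8.0. Samples were negatively stained and viewed by TEM at 80kV and 105,000 magnification.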

In data set [4] the test system is BclXL_FL. Kind of data set: Steady-state fluorescence. The arrangement: species or system human. Conditions: BclXL_FL alone, 5μM; SSF, excitation 290nm, pH 8.0, 25 °C.

As for “BclXL_FL: Full-length BclXL (residues 1–233), human, with an N-terminal His-tag, expressed in Escherichia coli”, the “melting temperature (Tm)” value in the data set with BclXL_FL [1] is more than 120 °C. Besides, in data set [2], the “oligomeric state in solution” value was “predominantly associates into higher-order oligomers” and the dimer fraction entry is listed as “minor fraction”. In data set [2] (Dimer), this substance registered a Rh of 47 ± 2 Å, a Mn of 61 ± 3 kD, a Mw/Mn of 1.01 ± 0.01 and a Mw of 62 ± 3 kD. Besides, in data set [2] (Monomer), the Rh is reported as 36 ± 1 Å, the Mn is given as 31 ± 1 kD and the Mw/Mn worked out at 1.00 ± 0.01. In addition, in data set [2] (Multimer), the Rh is reported as 99 ± 2 Å, the Mn is 321 ± 25 kD, the Mw/Mn is listed as 1.14 ± 0.02 and the Rg was 107 ± 4 Å. Besides, in data set [2] (Multimer), the Rg/Rh is 1.10 ± 0.01 and the Mw came out at 361 ± 26 kD. For the same substance, in data set [2] (Polymer), the Rh was 175 ± 6 Å, the Mn was determined as 3134 ± 147 kD, the Rg came to 198 ± 8 Å and the Rg/Rh is given as 1.13 ± 0.02. The substance further registered a Mw in data set [2] (Polymer) of 3355 ± 188 kD. The “oligomer equilibrium on SEC re-analysis” value in data set [2] (SEC-resolved fractions re-analyzed on SEC column) is listed as “reversible monomer-dimer-multimer-polymer equilibrium”. Besides, in data set [2] (multimer), the “approximate mass of higher-order oligomer” value is ~ 300 kD. Moreover, in data set [2] (polymer), the “approximate mass of higher-order oligomer” value is listed as ~ 3000 kD. Besides, the TEM appearance result in the data set on BclXL_FL [3] is recorded as “rod-like appearance in solution”. Further, the “intrinsic fluorescence relative to BclXL_dTM” value in the data set on BclXL_FL [4] is given as “much higher than that observed for the BclXL_dTM construct”.

In the case of “BclXL_dTM: BclXL in which the TM domain is deleted (residues 1–200), human, with an N-terminal His-tag, expressed in Escherichia coli”, in data set [2], the “oligomeric state in solution” value is listed as “largely monomeric in solution” and the dimer fraction result is “minor fraction”. Besides, in data set [2] (Dimer), the Rh amounted to 41 ± 3 Å, the Mn is on record as 54 ± 2 kD, the Mw/Mn is reported as 1.00 ± 0.01 and the Mw is 54 ± 2 kD. In addition, in data set [2] (Monomer), the Rh came to 33 ± 2 Å, the Mn came to 28 ± 2 kD and the Mw/Mn is reported as 1.00 ± 0.00.
